Assay results taken from ChEMBL document CHEMBL1158140, “Abietane diterpenoids from Salvia pachyphylla and S. clevelandii with cytotoxic activity against human cancer cell lines” (2006).

Legend:
Type in all cases: functional
A2780 = experiment: Cytotoxicity against human A2780 cells after 48 hrs by SRB assay; conditions: A2780, 48 h
Summary of the method: (§1)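 RPMI 1640 with 5% heat-inactivated FCS and 2 mM L-glutamine, 37 °C, 5% CO2. Seeded per well at 6000 (SW1573, HBL-100), 7000 (A2780), 12 000 (WiDr) or 15 000 (T-47D). Triplicate, 1-100 µM from day 1 for 48 h; DMSO 0.25% v/v control. TCA-fixed, SRB OD 490 nm. Percentage growth from T0, T and control ODs gives GI50, mean ± SD of 3-5 experiments.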

SW1573 = experiment: Cytotoxicity against human SW1573 cells after 48 hrs by SRB assay; conditions: SW1573, 48 h; summary of the method: as §1
WiDr = experiment: Cytotoxicity against human WiDr cells after 48 hrs by SRB assay; summary of the method: as §1
T47D = experiment: Cytotoxicity against human T47D cells after 48 hrs by SRB assay; summary of the method: as §1
HBL-100 = experiment: Cytotoxicity against human HBL100 cells after 48 hrs by SRB assay; conditions: HBL-100, 48 h; summary of the method: as §1

Row | SMILES | GI50 (A2780) [µM] | GI50 (SW1573) [µM] | GI50 (WiDr) [µM] | GI50 (T47D) [µM] | GI50 (HBL-100) [µM]
1 | CC(C)c1cc2c(c(O)c1O)[C@@]13CCCC(C)(C)[C@@H]1[C@@H](O)[C@@H]2OC3=O [ISOROSMANOL] | 19 | 23 | > 100 | > 100 | 17
2 | CC(C)c1cc2c(c(O)c1O)[C@@]13CCCC(C)(C)[C@@H]1C[C@@H]2OC3=O [CARNOSOL] | 3.6 | 10 | 26 | 24 | 3.9
3 | CC(C)c1cc2c(c(O)c1O)[C@@]13CCCC(C)(C)[C@@H]1C[C@@H]2OC3 | 5.4 | 22 | 32 | 32 | 4.6
4 | CC(C)C1=C[C@@]23CC[C@H]4C(C)(C)CCC[C@]4(CO2)C3=C(O)C1=O [PACHYPHYLLONE] | 14 | 23 | 36 | 32 | 22
5 | COc1cc2c(cc1C(C)C)C(=O)C=C1C(C)(C)CCC[C@@]12C | 16 | 18 | 29 | 33 | 16
6 | CC(CO)c1cc2c(c(O)c1O)[C@@]13CCCC(C)(C)[C@@H]1C[C@@H]2OC3=O (stereo not given in full) | 3.6 | 9 | 28 | 35 | 3.6
7 | CC(C)C1=C[C@]2(O)CC[C@H]3C(C)(C)CCC[C@]3(C)C2=CC1=O | 19 | 29 | 83 | 82 | 26
8 | CC(C)c1cc(C=O)c2c(c1O)OC(=O)[C@@]21CCCC(C)(C)[C@@H]1C=O [ROSMADIAL] | 36 | 32 | 59 | 48 | 26
